Columns and labels:
[1] = target: Sodium-dependent dopamine transporter (Bos taurus, UniProt P27922); assay: Competitive inhibition against [3H]cocaine binding to cocaine receptor in bovine striatal tissue; format: tissue-based, Striatum
How it was run: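 Bovine striatum (caudate, putamen, globus pallidus, nucleus accumbens) homogenised in ice-cold 10 mM Na2HPO4 with 0.32 M sucrose, pH 7.4. Pelleted twice at 17000g for 20 min and resuspended to about 3.0 mg/mL protein (Lowry). [3H]cocaine (29.7 Ci/mmol) binding measured by filtration. Triplicates; mean of three experiments; IC50 by log-logit transformation.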

Bos taurus = species: Bos taurus; assay: Competitive inhibition against [3H]dopamine uptake in bovine striatal tissue; format: functional, Striatum
How it was run: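 Striatal P2 synaptosomes prepared in ice-cold 0.3 M sucrose with […], pH 7.4 (3000g for 10 min, then supernatant at 17000g for 20 min). [3H]dopamine (30 Ci/mmol) uptake read by filtration at 37 °C; nonspecific uptake measured at 4 °C. Run in triplicate; mean of three experiments; IC50 from log-logit transformation.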

Sodium-dependent dopamine transporter, sequence (P27922 whole entry): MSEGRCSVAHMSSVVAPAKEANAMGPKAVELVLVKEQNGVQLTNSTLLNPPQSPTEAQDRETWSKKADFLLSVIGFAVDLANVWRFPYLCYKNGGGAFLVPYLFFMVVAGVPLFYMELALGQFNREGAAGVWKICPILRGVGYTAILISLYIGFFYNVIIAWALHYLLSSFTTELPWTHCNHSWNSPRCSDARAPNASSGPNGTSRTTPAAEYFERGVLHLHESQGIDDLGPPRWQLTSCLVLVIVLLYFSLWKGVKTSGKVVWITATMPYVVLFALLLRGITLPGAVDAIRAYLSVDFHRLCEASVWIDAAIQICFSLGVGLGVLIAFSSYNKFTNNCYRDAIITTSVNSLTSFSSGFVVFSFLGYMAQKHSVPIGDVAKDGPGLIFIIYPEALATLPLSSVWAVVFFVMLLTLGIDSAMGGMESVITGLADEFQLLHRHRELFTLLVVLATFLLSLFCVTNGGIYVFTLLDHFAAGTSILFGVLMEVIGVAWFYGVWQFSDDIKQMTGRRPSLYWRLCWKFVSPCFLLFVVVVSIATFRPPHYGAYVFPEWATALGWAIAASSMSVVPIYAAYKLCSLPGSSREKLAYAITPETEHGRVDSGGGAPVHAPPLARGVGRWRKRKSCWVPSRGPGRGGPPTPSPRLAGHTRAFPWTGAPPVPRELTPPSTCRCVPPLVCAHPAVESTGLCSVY

Compound	IC50 [1] [nM]	IC50 (Bos taurus; Bos taurus, Striatum) [nM]	IC50 (Bos taurus) [nM]
COC(=O)C1C(c2ccc(N)cc2)CC2CCC1N2C (stereo not drawn)	192	557	
COC(=O)[C@@H]1C2CC[C@H](C[C@@H]1c1ccccc1)N2C (mixture of isomers; form 2)	1200		2100
COC(=O)C1C(c2ccc([N+](=O)[O-])cc2[N+](=O)[O-])CC2CCC1N2C (racemic)	11000	30000	
COC(=O)[C@@H]1C2CC[C@H](C[C@@H]1c1ccccc1)N2C (mixture of isomers; form 1)	22		133

— ChEMBL document CHEMBL1124852, “Synthesis of 3-arylecgonine analogues as inhibitors of cocaine binding and dopamine uptake” (J Med Chem, 1990)
